Measured values: ChEMBL document CHEMBL3272058, “Synthesis, structure, and reactivity of adenosine cyclic 3',5'-phosphate benzyl triesters” (J Med Chem, 1977)

What was measured:
Bos taurus [1] = species on record: Bos taurus; test: Activation of bovine brain cAMP-dependent protein kinase assessed as transfer of p32 to histone using [gamma-32P]ATP at 10^-7 M relative to cAMP triester
Summary of the method: (§1)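 Bovine brain cAMP-dependent protein kinase was purified by DEAE-cellulose chromatography (about 1000 units/mg). The 0.2 mL mix held 50 mM Mops pH 6.5, 5 mM MgCl2, 7 mM mercaptoethanol, [γ-32P]ATP (1.3 Ci/mmol), 60 µg calf thymus histones, 15-25 µg kinase and triester or cAMP. It ran 5 min at 30 °C, reading 32P in acid-precipitable histones. Value is test-compound activity divided by cAMP activity.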

[2] = Retardation factor, Rf of the compound in ClCH2CH2Cl-EtOH solvent
Bos taurus [3] = species on record: Bos taurus; test: Activation of bovine brain cAMP-dependent protein kinase assessed as transfer of p32 to histone using [gamma-32P]ATP at 10^-6 M relative to cAMP triester; summary of the method: as §1
Bos taurus [4] = species on record: Bos taurus; test: Activation of bovine brain cAMP-dependent protein kinase assessed as transfer of p32 to histone using [gamma-32P]ATP at 10^-4 M relative to cAMP triester; summary of the method: as §1
Bos taurus [5] = species on record: Bos taurus; test: Activation of bovine brain cAMP-dependent protein kinase assessed as transfer of p32 to histone using [gamma-32P]ATP at 10^-5 M relative to cAMP triester; summary of the method: as §1
[6] = Retardation factor, Rf of the compound in […] solvent; assay type: physicochemical
C6 [7] = test: Morphological alteration in rat C6 cells at 10^-3 M after 90 mins by microscopy; assay type: ADME, cell-based; conditions: c6, 1.5 h, 1000 µM
Summary of the method: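 Near-confluent C6 rat glioma cultures (about 5-9 x 10^5 cells per plate), grown in DME with 10% newborn calf serum, were given 10^-3 M of each triester with theophylline. After 90 min on a shaking table, morphological change was scored microscopically as the percentage of altered cells. + means 90-95% and - means 0% differentiation.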

[8] = Half life in Mops buffer at pH 6.5 at 30 degC by liquid chromatography; assay type: physicochemical
Summary of the method: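 Triester was held in Mops buffer, pH 6.5, at 30 °C. Products were separated by LC with UV monitoring at 258 nm, using integration or an internal standard. Half-life came from a pseudo-first-order kinetic fit.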

[9] = Half life in H2O at 5 uM at 50 degC by liquid chromatography; assay type: physicochemical; conditions: water
[10] = Photolysis mediated drug hydrolysis assessed as half life under 366 nm irradiation by liquid chromatography; assay type: physicochemical
Summary of the method: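 The o-nitrobenzyl ester, 4 mM in Me2SO-phosphate buffer pH 7.1 (1:10 v/v), was irradiated at 366 nm with a 320 nm cut-off, at 37 °C and 6 cm from the source. Half-life was estimated from the rate of cAMP formation followed by LC.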

C6 [11] = test: Drug uptake in rat C6 cells assessed as morphologically differentiation at 10^-4 M after 90 mins by microscopy; assay type: ADME, cell-based; conditions: c6, 1.5 h, 100 µM
Summary of the method: (§2)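 Growing C6 rat glioma cells were kept in DME with 10% newborn calf serum at 37 °C under 10% CO2. Near-confluent plates (about 5-9 x 10^5 cells) were exposed to triester with theophylline on a constantly moving shaking table. The percentage of morphologically altered cells was estimated by microscopy at intervals, with an error of 5-10%.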

C6 [12] = test: Drug uptake in rat C6 cells assessed as morphologically differentiation at 10^-3 M after 90 mins by microscopy; assay type: ADME, cell-based; conditions: c6, 1.5 h, 1000 µM
C6 [13] = test: Drug uptake in rat C6 cells assessed as morphologically differentiation at 10^-4 M after 20 mins by microscopy; assay type: ADME, cell-based; conditions: c6, 20 min, 100 µM; summary of the method: as §2
C6 [14] = test: Drug uptake in rat C6 cells assessed as cAMP level per of protein at 10^-4 M after 90 mins; assay type: ADME, cell-based; conditions: c6, 1.5 h, 100 µM
Summary of the method: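 C6 glioma cells were grown in DME with 10% newborn calf serum at 37 °C under 10% CO2 and treated with triester plus theophylline. After 90 min, internal cAMP was measured by Gilman's method and related to protein, using a bovine serum albumin standard.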

C6 [15] = test: Drug uptake in rat C6 cells assessed as morphologically differentiation at 10^-3 M after 20 mins by microscopy; assay type: ADME, cell-based; conditions: c6, 20 min, 1000 µM
C6 [16] = test: Drug uptake in rat C6 cells assessed as cAMP level per of protein at 10^-3 M after 90 mins; assay type: ADME, cell-based; conditions: c6, 1.5 h, 1000 µM
C6 [17] = test: Drug uptake in rat C6 cells assessed as morphologically differentiation at 10^-4 M after 50 mins by microscopy; assay type: ADME, cell-based; conditions: c6, 50 min, 100 µM; summary of the method: as §2
C6 [18] = test: Drug uptake in rat C6 cells assessed as morphologically differentiation at 10^-3 M after 50 mins by microscopy; assay type: ADME, cell-based; conditions: c6, 50 min, 1000 µM

Compound | Ratio (Bos taurus [1]) | Rf [2] | Ratio (Bos taurus [3]) | Ratio (Bos taurus [4]) | Ratio (Bos taurus [5]) | Rf [6] | Activity (C6 [7]) | half-life [8] | half-life at 5 µM [9] | half-life [10] | Activity (C6 [11]) | Activity (C6 [12]) | Activity (C6 [13]) | Activity (C6 [14]) | Activity (C6 [15]) | Activity (C6 [16]) | Activity (C6 [17]) | Activity (C6 [18])
COP1(=O)OC[C@H]2O[C@@H](n3cnc4c(N)ncnc43)[C@H](O)[C@@H]2O1 (stereo partly specified) | 0 | 0.18 | 0.05 | 0.67 | 0.52 | 0.33 |  |  |  |  |  |  |  |  |  |  |  | 
CCO[P@@]1(=O)OC[C@H]2O[C@@H](n3cnc4c(N)ncnc43)[C@H](O)[C@@H]2O1 | 0 | 0.3 | 0 | 0.14 | 0.06 | 0.4 | 0% | 9.5 h |  |  |  |  |  |  |  |  |  | 
Nc1ncnc2c1ncn2[C@@H]1O[C@@H]2COP(=O)(OCc3ccccc3)O[C@H]2[C@H]1O (single isomer, unassigned) [listing 1 of 2 here] |  | 0.39 |  |  |  | 0.46 | 90% | 9.5 h | 2.2 h |  |  |  |  |  |  |  |  | 
Nc1ncnc2c1ncn2[C@@H]1O[C@@H]2CO[P@](=O)(OCc3ccc([N+](=O)[O-])cc3)O[C@H]2[C@H]1O | 0 | 0.34 | 0 | 0.54 | 0.24 | 0.43 | 90% | 9.5 h | 240 h |  |  |  |  |  |  |  |  | 
CO[P@]1(=O)OC[C@H]2OC(n3cnc4c(N)ncnc43)[C@H](O)[C@@H]2O1 (single isomer, unassigned) |  |  |  |  |  |  | 0% |  |  |  |  |  |  |  |  |  |  | 
Nc1ncnc2c1ncn2[C@@H]1O[C@@H]2CO[P@@](=O)(OCc3ccc([N+](=O)[O-])cc3)O[C@H]2[C@H]1O | 0 | 0.25 | 0.04 | 1.01 | 0.49 | 0.37 | 90% | 3 h | 73 h |  |  |  |  |  |  |  |  | 
Nc1ncnc2c1ncn2[C@@H]1O[C@@H]2COP(=O)(OCc3ccccc3)O[C@H]2[C@H]1O (single isomer, unassigned) [listing 2 of 2 here] | 0 |  | 0.09 | 0.45 | 0.59 |  |  |  |  |  |  |  |  |  |  |  |  | 
Nc1ncnc2c1ncn2[C@@H]1O[C@@H]2CO[P@@](=O)(OCc3ccccc3[N+](=O)[O-])O[C@H]2[C@H]1O | 0 | 0.26 | 0.04 | 1.28 | 0.59 | 0.39 | 90% | 3 h | 83 h | 0.867 h |  |  |  |  |  |  |  | 
Cc1ccc(CO[P@@]2(=O)OC[C@H]3O[C@@H](n4cnc5c(N)ncnc54)[C@H](O)[C@@H]3O2)cc1 |  | 0.26 |  |  |  | 0.45 | 90% | 9.5 h | 0.1 h |  | 80% | 90% | 10% | 70 pmol/mg | 20% | 225 pmol/mg | 30% | 60%
Nc1ncnc2c1ncn2[C@@H]1O[C@@H]2CO[P@@](=O)(OCc3ccccc3)O[C@H]2[C@H]1O | 0.03 | 0.25 | 0.49 | 1.22 | 1 | 0.35 | 90% | 3 h | 0.5 h |  |  |  |  |  |  |  |  | 
CCO[P@]1(=O)OC[C@H]2O[C@@H](n3cnc4c(N)ncnc43)[C@H](O)[C@@H]2O1 | 0 | 0.19 | 0 | 0.58 | 0.06 | 0.35 | 0% | 3 h |  |  |  |  |  |  |  |  |  | 
Nc1ncnc2c1ncn2[C@@H]1O[C@@H]2COP(=O)(OCc3ccccc3)O[C@H]2[C@H]1O (stereo partly specified) | 0.07 |  | 0.46 | 0.66 | 0.84 |  |  |  |  |  |  |  |  |  |  |  |  | 
CO[P@@]1(=O)OC[C@H]2O[C@@H](n3cnc4c(N)ncnc43)[C@H](O)[C@@H]2O1 |  |  |  |  |  |  | 0% |  |  |  |  |  |  |  |  |  |  | 
Nc1ncnc2c1ncn2[C@@H]1O[C@@H]2CO[P@](=O)(OCc3ccccc3[N+](=O)[O-])O[C@H]2[C@H]1O | 0 | 0.39 | 0 | 0.34 | 0.05 | 0.44 | 90% | 9.5 h | 300 h | 1.1 h |  |  |  |  |  |  |  | 
NC[C@H](O)c1ccc(O)c(O)c1.O=C(O)C(O)C(O)C(=O)O |  |  |  |  |  |  |  |  |  |  | 90% |  | 50% | 250 pmol/mg |  |  | 80% | 
